A short description of this assay: Antioxidant activity assessed as DPPH free radical scavenging activity measured after 30 mins by spectrophotometry. The assay is classed as functional. The method, boiled down:
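DPPH radical scavenging in ethanolic solution with a final DPPH concentration of 100 µM. Absorbance read at 517 nm. Percent inhibition = (A control − A test)/A control, where the control is DPPH without sample. The inhibition-versus-concentration plot gives EC50, the concentration giving a 50% drop in absorbance. Mean ± S.D. of three independent trials.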

Turning to VITAMIN E, the EC50 is 50.9 µM. With `Nc1ccc(NC(=O)/C=C/c2ccc(O)c(O)c2)cc1`, the concentration for a half-maximal effect (EC50) amounted to 36 µM. As to `O=C(/C=C/c1ccc(O)c(O)c1)Nc1ccccc1`, the EC50 worked out at 52.6 µM. Turning to `Cc1cc([N+](=O)[O-])ccc1NC(=O)/C=C/c1ccc(O)c(O)c1`, the EC50 amounted to 13.2 µM. Under `CC(C)(C)c1ccc(O)c(NC(=O)/C=C/c2ccc(O)c(O)c2)c1` stands 11.9 µM; under `CC(=O)c1cccc(NC(=O)/C=C/c2ccc(O)c(O)c2)c1`, 10.6 µM; under `O=C(O)/C=C/c1ccc(O)c(O)c1` [CAFFEIC ACID], 30.9 µM. Consider `O=C(/C=C/c1ccc(O)c(O)c1)Nc1ccc([N+](=O)[O-])cc1`, for which the EC50 worked out at 7.21 µM. On to `O=C(/C=C/c1ccc(O)c(O)c1)NCCc1c[nH]c2ccccc12`, for which the EC50 came to 58.8 µM. In the case of `O=C(/C=C/c1ccc(O)c(O)c1)Nc1cc(Cl)c(O)c(Cl)c1`, the EC50 was 5.51 µM. For `O=C(/C=C/c1ccc(O)c(O)c1)Nc1ccc2ccccc2c1` the value was 47.3 µM. Turning to `O=C(/C=C/c1ccc(O)c(O)c1)Nc1ccc(F)cc1`, the EC50 came to 24.1 µM. For the molecule `O=C(/C=C/c1ccc(O)c(O)c1)Nc1ccccc1Sc1ccccc1`, the EC50 stood at 27 µM.

One may read the EC50 as the concentration that produces a half-maximal response.

The record behind these values is ChEMBL document CHEMBL3868627, “Radical scavenging and antibacterial activity of caffemides against gram positive, gram negative and clinical drug resistance bacteria” (Bioorg Med Chem Lett, 2016).
